Data: paper PMC2289302 (The Journal of Cell Biology, 1992)

What was measured:
[1] = test system: A375 melanoma cells; type: cell-based, human; conditions: 5 ug/ml peptide, no activation, Figs. 2 and 3
Method in brief: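 Surfaces coated at 5 ug/ml with plasma fibronectin or with synthetic peptides, each carrying an NH2-terminal cysteine on a gly-gly-gly tail and conjugated to SMCC-derivatized RSA. Human melanoma A375 cells were left to adhere for 1 h. Nonadherent cells were washed off. Adherent monolayers were photographed under phase contrast on an inverted microscope to judge adhesion and spreading.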

[2] = molecular target: LDV peptide-RSA conjugate (human); assay: cell adhesion assay
[3] = molecular target: alpha 4 beta 1 integrin (human (endogenous in Jurkat, Ramos, …, UniProt P13612;P05556)); assay: cell adhesion assay

rsa-EILDVPST
adhesion of A375 melanoma cells to coated surface, in words [1]: able to support the adhesion

alpha 4 beta 1 integrin (from UniProt P13612;P05556) (receptor)
molar concentration of peptide conjugate required for 50% adhesion [2]: > 2000

B1: EILDV peptide (peptide)
peptide: EILDV
IC50 [3]: 660 µM

B2: B12 peptide (peptide)
peptide: LHGPEILDVPST
IC50 [3]: 400 µM

B3: A13 peptide (peptide)
peptide: DELPQLVTLPHPN
IC50 [3]: > 1000 µM

B4: GPEILDVPST peptide (peptide)
peptide: GPEILDVPST
IC50 [3]: 450 µM
